# Results taken from PMC7036014 (Molecular cell, 2019).
# Changes are numbered by the printed parent chain.
# What was measured:
# [1] = target: T1, recombinant full-length murine PLIN5 (Mus musculus, UniProt Q8BVZ1); assay: Intrinsic tryptophan fluorescence quenching binding assay, PLIN5; details: for binding curve, PLIN5: tryptophan fluorescence
# T1 sequence (Q8BVZ1 1-463): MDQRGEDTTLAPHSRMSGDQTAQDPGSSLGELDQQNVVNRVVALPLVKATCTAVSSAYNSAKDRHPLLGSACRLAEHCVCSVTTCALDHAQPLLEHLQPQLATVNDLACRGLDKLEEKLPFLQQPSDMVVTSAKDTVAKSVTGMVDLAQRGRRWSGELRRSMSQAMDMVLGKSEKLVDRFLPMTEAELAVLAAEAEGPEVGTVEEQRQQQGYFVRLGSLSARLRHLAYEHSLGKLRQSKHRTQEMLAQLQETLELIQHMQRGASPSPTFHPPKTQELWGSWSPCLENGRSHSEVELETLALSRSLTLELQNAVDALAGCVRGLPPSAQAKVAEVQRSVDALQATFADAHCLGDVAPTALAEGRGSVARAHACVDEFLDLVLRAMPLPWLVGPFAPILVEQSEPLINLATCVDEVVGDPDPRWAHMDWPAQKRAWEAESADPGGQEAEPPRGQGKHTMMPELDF
# Summary of the method: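 Protein at 150 nM in 10 mM NaH2PO4, pH 7.5, titrated with ethanolic fatty acid. Excitation 295 nm, emission scanned 300–400 nm. Signal corrected for buffer-plus-ligand background. ΔF (F0−F) plotted against ligand to give a saturation curve. Kd taken from linear regression of the double-reciprocal transform. PLIN5: untagged full-length murine recombinant protein, n=4.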
# SIRT1 [2] = target: T2, SIRT1 (Homo sapiens, UniProt Q96EB6); assay: Circular dichroic analysis of SIRT1 secondary structure with ligand; details: for shape of the CD spectrum of SIRT1: addition of ligand
# T2 sequence (Q96EB6 1-747): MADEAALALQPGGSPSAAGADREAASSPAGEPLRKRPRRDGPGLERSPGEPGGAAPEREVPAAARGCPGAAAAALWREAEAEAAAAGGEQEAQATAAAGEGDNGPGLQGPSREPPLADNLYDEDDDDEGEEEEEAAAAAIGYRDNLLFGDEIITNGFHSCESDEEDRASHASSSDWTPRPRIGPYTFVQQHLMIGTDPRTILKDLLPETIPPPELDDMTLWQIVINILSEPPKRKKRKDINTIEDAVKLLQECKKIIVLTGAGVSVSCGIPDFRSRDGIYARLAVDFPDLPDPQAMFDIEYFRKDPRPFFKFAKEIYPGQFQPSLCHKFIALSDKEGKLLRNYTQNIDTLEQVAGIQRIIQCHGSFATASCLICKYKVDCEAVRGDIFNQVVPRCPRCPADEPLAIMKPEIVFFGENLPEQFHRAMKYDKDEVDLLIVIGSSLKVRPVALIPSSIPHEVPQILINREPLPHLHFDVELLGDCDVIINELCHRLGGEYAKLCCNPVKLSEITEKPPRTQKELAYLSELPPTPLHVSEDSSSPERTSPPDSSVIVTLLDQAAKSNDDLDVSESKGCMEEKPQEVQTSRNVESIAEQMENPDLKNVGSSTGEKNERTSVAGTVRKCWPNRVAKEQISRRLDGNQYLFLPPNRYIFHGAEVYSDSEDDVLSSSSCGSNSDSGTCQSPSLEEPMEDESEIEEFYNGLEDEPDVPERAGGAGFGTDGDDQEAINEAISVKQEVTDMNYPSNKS
# SIRT1 [3] = target: T2, SIRT1; assay: Intrinsic tryptophan fluorescence quenching binding assay, SIRT1; details: for Kd, SIRT1: tryptophan quenching
# SIRT1 [4] = target: T2, SIRT1; assay: HPLC-MS/MS SIRT1 deacetylation assay with acetylated peptide substrates; type: biochemical; details: for activation of SIRT1 towards mutant p53 peptide (p53-W): 250 nM 18:1, 10 μM resveratrol, 1 μM SRT1720; for allosteric activation of SIRT1 towards wild-type p53 peptide: p53 peptide lacking hydrophobic residue at +1 or +6
# Summary of the method: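 Recombinant SIRT1 (1 μM, E. coli-expressed) incubated with acetylated peptide (0–250 μM) plus fatty acid in 25 mM Tris, pH 8.0, 50 mM NaCl, 1 mM DTT, 1 mM NAD+ for 60 min at 37°C. Deacetylation quantified by HPLC-MS/MS with positive-mode electrospray. Km, Vmax and kcat obtained from Lineweaver-Burk plots.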
# SIRT1 [5] = target: T2, SIRT1; assay: 1,8-ANS displacement assay, SIRT1; type: binding; details: for Ki, SIRT1: displacement of 1,8-ANS
# PGC-1α activity, MEFs = assay: PGC-1α luciferase reporter assay in MEFs; type: cell-based, mouse
# PLIN5 = target: T3, PLIN5 (Mus musculus, UniProt Q8BVZ1); assay: 1,8-ANS displacement assay, PLIN5; type: binding, murine
# T3 sequence (Q8BVZ1 1-463): T1 sequence (Q8BVZ1 1-463)
# Summary of the method: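 Untagged recombinant PLIN5 (His-MBP tag removed by TEV protease) at 1 μM with 500 nM 1,8-ANS in 50 mM sodium phosphate, pH 7.5, 25°C. Competitor lipids added in increasing amounts, each mixed 60 s before reading fluorescence. I50 taken from the normalized displacement curve. Ki = I50/(1+[L]/KD), using the ANS KD from a Scatchard analysis of a protein titration.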
# PLIN5-pM (S155E) = target: T4, PLIN5-pM (S155E) (Mus musculus, UniProt Q8BVZ1, S155E); assay: Tryptophan fluorescence quenching binding assay, PLIN5-pM; design: species or system murine
# T4 sequence (Q8BVZ1 1-463 S155E): T1 sequence (Q8BVZ1 1-463) with S155E
# [6] = acetylated PGC-1α peptide substrate
smiles,measurement,setting,value
"CCCCCCCCCCCCCCCC(=O)O [16:0, palmitic acid]","binding curve, PLIN5",[1],Saturable binding curves
same,shape of the CD spectrum of SIRT1,SIRT1 [2],did not alter
same,"Kd, SIRT1",SIRT1 [3],No fatty acid binding was observed
same,stimulation of SIRT1 deacetylase activity,SIRT1 [4]; [6],unable to stimulate
same,"Ki, SIRT1",SIRT1 [5],not observed
"CCCCCC/C=C\CCCCCCCC(=O)O [16:1, palmitoleic acid]",Kd,[1],0.082 ± 0.012 µM
same,"binding curve, PLIN5",[1],Saturable binding curves
same,"PGC-1α activity with cAMP, individual fatty acid loading","PGC-1α activity, MEFs; vs non-loaded or 18:0/16:0 loaded cells",synergized with cAMP
same,α-helical content of SIRT1,"SIRT1 [2]; with ligand, 23% without ligand",25.9%
same,Kd,SIRT1 [3],0.1 ± 0.003 µM
same,Km of SIRT1 towards the PGC-1α peptide,SIRT1 [4]; [6],lowering
same,SIRT1 catalytic efficiency (Kcat/Km) towards the PGC-1α peptide,SIRT1 [4]; [6],increase
same,Ki,PLIN5,9.9 ± 0.07 µM
same,Ki,SIRT1 [5],12.5 ± 0.06 µM
same,Kd,PLIN5-pM (S155E),0.023 ± 0.003 µM
same,increase in binding affinity of PLIN5-pM,PLIN5-pM (S155E); PLIN5-pM vs comparator,3.4 fold
"CCCCCCCCCCCCCCCCCC(=O)O [18:0, stearic acid]","binding curve, PLIN5",[1],Saturable binding curves
same,shape of the CD spectrum of SIRT1,SIRT1 [2],did not alter
same,"Kd, SIRT1",SIRT1 [3],No fatty acid binding was observed
same,stimulation of SIRT1 deacetylase activity,SIRT1 [4]; [6],unable to stimulate
same,Ki,PLIN5,17.7 ± 0.04 µM
same,"Ki, SIRT1",SIRT1 [5],not observed
"CCCCC/C=C\C/C=C\C/C=C\C/C=C\CCCC(=O)O [20:4, arachidonic acid]","binding curve, PLIN5",[1],Saturable binding curves
"CN(C)C(=O)Nc1cccc(-c2ccc(N(C)C)cc2)c1 [ATGLstatin, reference compound]",effects of β-adrenergic stimulation on PGC-1α activity in 18:1 loaded cells,"PGC-1α activity, MEFs; 30 μM ATGL inhibitor",blocked
"O=C(Nc1ccccc1-c1cn2c(CN3CCNCC3)csc2n1)c1cnc2ccccc2n1 [SRT1720, reference compound]",activation of SIRT1 towards mutant p53 peptide (p53-W),SIRT1 [4],activated
same,allosteric activation of SIRT1 towards wild-type p53 peptide,SIRT1 [4],did not respond
"Oc1ccc(/C=C/c2cc(O)cc(O)c2)cc1 [resveratrol, reference compound]",activation of PGC-1α in Sirt1 knockout cells rescued with GFP tagged human Sirt1,"PGC-1α activity, MEFs; Sirt1 knockout MEFs + human Sirt1",restored
same,regulation of PGC-1α in Sirt1 knockout cells rescued with Sirt1-E230K mutant,"PGC-1α activity, MEFs; Sirt1 knockout MEFs + human Sirt1 E230K",did not restore
same,activation of SIRT1 towards mutant p53 peptide (p53-W),SIRT1 [4],activated
same,allosteric activation of SIRT1 towards wild-type p53 peptide,SIRT1 [4],did not respond
